Source: ChEMBL document CHEMBL4190310, “Identification of 3,4-dihydro-2H-thiochromene 1,1-dioxide derivatives with a phenoxyethylamine group as highly potent and selective α1D adrenoceptor antagonists” (Eur J Med Chem, 2017)

Legend:
[1] = target: T1, Alpha-1D adrenergic receptor (Homo sapiens, UniProt P25100); experiment: Displacement of 7-methoxy-[3H]-prazosin from human alpha1D-adrenoreceptor expressed in CHOK1 cell membranes after 60 mins by TopCount liquid scintillation counting method
T1 sequence (P25100 whole entry): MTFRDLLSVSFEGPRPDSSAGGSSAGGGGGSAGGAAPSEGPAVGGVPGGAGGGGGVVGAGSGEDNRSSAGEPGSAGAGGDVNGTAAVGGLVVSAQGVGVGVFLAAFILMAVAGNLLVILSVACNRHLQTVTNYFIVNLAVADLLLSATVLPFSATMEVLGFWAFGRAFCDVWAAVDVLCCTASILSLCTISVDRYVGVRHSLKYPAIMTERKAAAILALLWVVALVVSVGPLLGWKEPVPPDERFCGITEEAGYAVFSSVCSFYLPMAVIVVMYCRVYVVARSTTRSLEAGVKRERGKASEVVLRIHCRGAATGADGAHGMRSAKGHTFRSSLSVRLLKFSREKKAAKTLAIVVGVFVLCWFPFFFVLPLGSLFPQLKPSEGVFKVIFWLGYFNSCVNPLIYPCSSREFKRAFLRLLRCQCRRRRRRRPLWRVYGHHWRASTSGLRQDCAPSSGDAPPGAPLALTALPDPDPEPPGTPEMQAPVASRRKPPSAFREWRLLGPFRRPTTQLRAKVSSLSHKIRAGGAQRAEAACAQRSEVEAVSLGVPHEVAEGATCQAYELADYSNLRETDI
Outline: (§1)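 Membranes (10 µg protein per receptor subtype) incubated with 2.5 nmol/L 7-methoxy-[3H]-prazosin and test compound at 12 concentrations. Buffer: 50 mmol/L Tris-HCl pH 7.5, 10 mmol/L MgCl2, 5 mmol/L EDTA, 0.5% BSA. Incubated 60 min at room temperature, then filtered on GF/C and washed with Tris-HCl. Nonspecific binding set with 10 µmol/L phentolamine. IC50 from logistic regression; Ki = IC50/(1 + [ligand]/Kd).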

CYP3A4 = CYP3A4 (Homo sapiens, UniProt P08684); experiment: Inhibition of human microsomal CYP3A4 at 10 uM after 10 mins by LC-MS/MS analysis relative to control; format: ADME; conditions: microsomes
Outline: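 Reversible inhibition test. Midazolam substrate incubated with 0.1 mg/mL human liver microsomes and 10 µM test compound for 10 min at 37 °C. Stopped with acetonitrile/water.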

[2] = target: T2, Alpha-1B adrenergic receptor (Homo sapiens, UniProt P35368); experiment: Displacement of 7-methoxy-[3H]-prazosin from human alpha1B-adrenoreceptor expressed in CHOK1 cell membranes after 60 mins by TopCount liquid scintillation counting method; outline: as §1
T2 sequence (P35368 whole entry): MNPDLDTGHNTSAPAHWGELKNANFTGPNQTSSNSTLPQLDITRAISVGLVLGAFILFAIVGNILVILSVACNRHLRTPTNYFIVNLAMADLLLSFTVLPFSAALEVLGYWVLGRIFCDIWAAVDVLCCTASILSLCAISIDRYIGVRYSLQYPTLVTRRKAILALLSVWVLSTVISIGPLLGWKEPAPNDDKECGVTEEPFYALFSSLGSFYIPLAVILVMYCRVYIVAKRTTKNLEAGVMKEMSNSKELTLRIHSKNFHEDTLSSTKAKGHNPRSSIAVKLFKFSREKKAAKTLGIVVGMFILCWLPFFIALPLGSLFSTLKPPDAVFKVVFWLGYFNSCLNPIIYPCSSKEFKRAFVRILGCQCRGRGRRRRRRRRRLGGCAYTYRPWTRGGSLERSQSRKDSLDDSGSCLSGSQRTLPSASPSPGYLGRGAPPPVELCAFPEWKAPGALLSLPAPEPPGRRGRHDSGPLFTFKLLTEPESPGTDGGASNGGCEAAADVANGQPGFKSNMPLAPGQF

[3] = target: T3, Alpha-1A adrenergic receptor (Homo sapiens, UniProt P35348); experiment: Displacement of 7-methoxy-[3H]-prazosin from human alpha1A-adrenoreceptor expressed in CHOK1 cell membranes after 60 mins by TopCount liquid scintillation counting method; outline: as §1
T3 sequence (P35348 whole entry): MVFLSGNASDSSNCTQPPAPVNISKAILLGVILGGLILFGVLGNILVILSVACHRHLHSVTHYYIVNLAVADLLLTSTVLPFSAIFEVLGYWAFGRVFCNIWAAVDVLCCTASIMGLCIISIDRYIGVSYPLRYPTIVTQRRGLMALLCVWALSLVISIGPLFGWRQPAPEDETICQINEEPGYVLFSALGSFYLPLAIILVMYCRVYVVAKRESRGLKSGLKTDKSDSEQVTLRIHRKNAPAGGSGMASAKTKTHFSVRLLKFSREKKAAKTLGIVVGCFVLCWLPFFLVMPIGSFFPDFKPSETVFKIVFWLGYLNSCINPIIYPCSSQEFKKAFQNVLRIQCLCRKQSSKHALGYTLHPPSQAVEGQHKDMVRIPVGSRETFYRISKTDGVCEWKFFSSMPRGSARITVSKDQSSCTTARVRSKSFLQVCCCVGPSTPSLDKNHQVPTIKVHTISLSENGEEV

Homo sapiens [4] = organism: Homo sapiens; experiment: Selectivity ratio of Ki for human alpha1A-adrenoreceptor to Ki for human alpha1D-adrenoreceptor
Homo sapiens [5] = organism: Homo sapiens; experiment: Selectivity ratio of Ki for human alpha1B-adrenoreceptor to Ki for human alpha1D-adrenoreceptor
[6] = target: T4, Alpha-1D adrenergic receptor (Rattus norvegicus) (UniProt P23944); experiment: Antagonist activity at alpha1D-adrenoreceptor in Wistar rat bladder strips assessed as relaxation of PHE-induced contractile response after 30 mins; format: functional
T4 sequence (whole entry): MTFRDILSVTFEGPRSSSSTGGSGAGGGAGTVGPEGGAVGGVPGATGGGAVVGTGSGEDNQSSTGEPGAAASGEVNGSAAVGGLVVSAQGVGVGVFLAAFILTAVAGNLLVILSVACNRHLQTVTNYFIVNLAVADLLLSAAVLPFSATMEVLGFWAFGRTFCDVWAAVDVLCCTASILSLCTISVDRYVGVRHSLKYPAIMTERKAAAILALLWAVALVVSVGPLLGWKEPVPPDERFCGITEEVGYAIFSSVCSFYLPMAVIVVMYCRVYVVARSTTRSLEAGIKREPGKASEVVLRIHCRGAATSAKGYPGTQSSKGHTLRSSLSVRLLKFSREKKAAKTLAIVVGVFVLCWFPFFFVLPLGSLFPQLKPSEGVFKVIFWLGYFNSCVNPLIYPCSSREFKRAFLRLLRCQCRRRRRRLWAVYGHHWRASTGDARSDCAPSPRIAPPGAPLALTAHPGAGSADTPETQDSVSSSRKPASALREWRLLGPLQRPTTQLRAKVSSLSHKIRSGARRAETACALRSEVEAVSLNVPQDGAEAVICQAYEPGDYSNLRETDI

Chain of CYP3A4 (P08684 whole entry): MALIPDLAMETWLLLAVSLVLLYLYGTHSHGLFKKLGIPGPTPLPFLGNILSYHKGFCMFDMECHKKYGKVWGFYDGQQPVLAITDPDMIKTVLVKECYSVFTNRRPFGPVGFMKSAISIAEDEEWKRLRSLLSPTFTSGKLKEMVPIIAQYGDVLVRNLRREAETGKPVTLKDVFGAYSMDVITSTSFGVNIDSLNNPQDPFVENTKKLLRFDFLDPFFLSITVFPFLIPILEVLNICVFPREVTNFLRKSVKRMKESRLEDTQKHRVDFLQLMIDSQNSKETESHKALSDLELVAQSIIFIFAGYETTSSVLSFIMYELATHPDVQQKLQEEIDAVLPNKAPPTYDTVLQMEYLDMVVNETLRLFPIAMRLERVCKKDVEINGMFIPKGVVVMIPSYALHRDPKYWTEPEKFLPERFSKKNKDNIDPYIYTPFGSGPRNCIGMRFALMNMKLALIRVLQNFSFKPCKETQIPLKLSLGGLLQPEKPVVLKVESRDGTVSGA

Q: What does the source list for `COc1cccc2c1C(NCCOc1cc(F)ccc1F)CCS2(=O)=O` (stereo unspecified)?
A: Ki [1]: 9.5 nM; inhibition at 10 min, 10 µM (CYP3A4): 28.6%

Q: Which Ki [1] does the source give for `CNc1ccc2c(c1)C(NCCOc1cc(F)ccc1F)CCS2(=O)=O` (stereo unspecified) here?
A: The Ki was 0.85 nM.

Q: What about the Ki [2] of the same compound?
A: The Ki was 430 nM.

Q: And the Ki [3]?
A: Its Ki is 350 nM.

Q: What about the Ratio Ki (Homo sapiens [4]) of the same compound?
A: The Ratio Ki was 410.

Q: And the Ratio Ki (Homo sapiens [5])?
A: The Ratio Ki was 510.

Q: And the IC30 [6]?
A: Its IC30 is 80 nM.

Q: What about the inhibition at 10 min, 10 µM (CYP3A4) of the same compound?
A: The inhibition at 10 min, 10 µM was 26.1%.

Q: With `O=S1(=O)CCC(NCCOc2cc(F)ccc2F)c2cc(F)ccc21` (stereo unspecified) as the compound, how does the Ki [1] read?
A: The Ki was 12 nM.

Q: What about the inhibition at 10 min, 10 µM (CYP3A4) of the same compound?
A: The inhibition at 10 min, 10 µM was 23.1%.

Q: Which Ki [1] does the source give for `CNc1ccc2c(c1)[C@@H](NCCOc1cc(F)ccc1F)CCS2(=O)=O` here?
A: Its Ki is 0.3 nM.

Q: What about the Ki [2] of the same compound?
A: The Ki was 150 nM.

Q: And the Ki [3]?
A: The Ki was 130 nM.

Q: What about the Ratio Ki (Homo sapiens [4]) of the same compound?
A: The Ratio Ki was 430.

Q: What about the Ratio Ki (Homo sapiens [5]) of the same compound?
A: The Ratio Ki was 500.

Q: What about the IC30 [6] of the same compound?
A: The IC30 was 5.5 nM.

Q: And the inhibition at 10 min, 10 µM (CYP3A4)?
A: The inhibition at 10 min, 10 µM was 20.7%.

Q: What does the source list for `CC(NCCOc1cc(F)ccc1Cl)c1ccccc1S(C)(=O)=O` (stereo unspecified)?
A: Ki [1]: > 94 nM; Ki [2]: > 120 nM; Ki [3]: > 270 nM

Q: `COc1ccc2c(c1)S(=O)(=O)CCC2NCCOc1cc(F)ccc1F` (stereo unspecified) was tested. Which Ki [1] did it give?
A: Its Ki is 38 nM.

Q: And the inhibition at 10 min, 10 µM (CYP3A4)?
A: Its inhibition at 10 min, 10 µM is 34.3%.

Q: Which results are given for `O=S1(=O)CC(NCCOc2cc(F)ccc2Cl)c2ccccc21` (stereo unspecified)?
A: Ki [1]: > 94 nM; Ki [2]: > 120 nM; Ki [3]: > 270 nM

Q: Which Ki [1] does the source give for `COc1cccc2c1S(=O)(=O)CCC2NCCOc1cc(F)ccc1F` (stereo unspecified) here?
A: Its Ki is 170 nM.

Q: What about the inhibition at 10 min, 10 µM (CYP3A4) of the same compound?
A: The inhibition at 10 min, 10 µM was 17.1%.

Q: With `CS(=O)(=O)c1ccccc1CNCCOc1cc(F)ccc1Cl` as the compound, how does the Ki [1] read?
A: The Ki was 4.3 nM.

Q: And the Ki [2]?
A: The Ki was > 120 nM.

Q: And the Ki [3]?
A: The Ki was > 270 nM.

Q: And the IC30 [6]?
A: The IC30 was 140 nM.

Q: What does the source list for `O=S1(=O)CCC(NCCOc2cc(F)ccc2Cl)c2ccccc21` (stereo unspecified)?
A: Ki [1]: 3.9 nM; Ki [2]: > 120 nM; Ki [3]: > 270 nM; IC30 [6]: 54 nM; inhibition at 10 min, 10 µM (CYP3A4): 52.3%

Q: Which results are given for `O=S1(=O)CCC(NCCOc2cc(F)ccc2F)c2ccccc21` (stereo unspecified)?
A: Ki [1]: 17 nM; inhibition at 10 min, 10 µM (CYP3A4): 26.5%

Q: With `COc1ccc2c(c1)C(NCCOc1cc(F)ccc1F)CCS2(=O)=O` (stereo unspecified) as the compound, how does the Ki [1] read?
A: Its Ki is 1.5 nM.

Q: And the inhibition at 10 min, 10 µM (CYP3A4)?
A: Its inhibition at 10 min, 10 µM is 22.7%.

Q: Which results are given for `NC(=O)c1ccc2c(c1)C(NCCOc1cc(F)ccc1F)CCS2(=O)=O` (stereo unspecified)?
A: Ki [1]: 86 nM; inhibition at 10 min, 10 µM (CYP3A4): 12.5%

Q: For `CS(=O)(=O)c1ccc2c(c1)C(NCCOc1cc(F)ccc1F)CCS2(=O)=O` (stereo unspecified), which Ki [1] is on record?
A: Its Ki is 310 nM.

Q: And the inhibition at 10 min, 10 µM (CYP3A4)?
A: Its inhibition at 10 min, 10 µM is 5.2%.

Q: For `CNc1ccc2c(c1)[C@H](NCCOc1cc(F)ccc1F)CCS2(=O)=O`, which Ki [1] is on record?
A: Its Ki is 62 nM.

Q: What about the Ki [2] of the same compound?
A: The Ki was > 1200 nM.

Q: What about the Ki [3] of the same compound?
A: The Ki was 1200 nM.

Q: And the Ratio Ki (Homo sapiens [4])?
A: Its Ratio Ki is 19.

Q: And the Ratio Ki (Homo sapiens [5])?
A: The Ratio Ki was > 20.

Q: What about the inhibition at 10 min, 10 µM (CYP3A4) of the same compound?
A: Its inhibition at 10 min, 10 µM is 26.7%.

Q: With `CS(=O)(=O)c1ccccc1CCCNCCOc1cc(F)ccc1Cl` as the compound, how does the Ki [1] read?
A: The Ki was 9.1 nM.

Q: And the Ki [2]?
A: The Ki was 44 nM.

Q: And the Ki [3]?
A: Its Ki is 50 nM.

Q: For `CS(=O)(=O)c1ccccc1CCNCCOc1cc(F)ccc1Cl`, which Ki [1] is on record?
A: The Ki was 8.6 nM.

Q: What about the Ki [2] of the same compound?
A: Its Ki is 30 nM.

Q: And the Ki [3]?
A: The Ki was 150 nM.

Q: With `Fc1ccc(Cl)c(OCCNCc2cccc(Cl)c2)c1` as the compound, how does the Ki [1] read?
A: The Ki was 65 nM.

Q: And the Ki [2]?
A: The Ki was > 120 nM.

Q: What about the Ki [3] of the same compound?
A: The Ki was > 270 nM.

Q: Which results are given for `CS(=O)(=O)c1ccc(Cl)cc1CNCCOc1cc(F)ccc1Cl`?
A: Ki [1]: 17 nM; Ki [2]: 1100 nM; Ki [3]: 1800 nM; Ratio Ki (Homo sapiens [4]): 110; Ratio Ki (Homo sapiens [5]): 65; IC30 [6]: 250 nM
